Compound activity (PubChem)
Rows were chosen to be rich in hits. Some 1.9% of all compounds tested hit in one or more screens of this group.
H9c2 TAG inh: triacylglycerol accumulation inhibition; H9c2 cells, Nile Red lipid (TAG) fluorescence; cells loaded with 200 µM oleic acid; inhibition, % at 12.5 µM; hit rate 0.66% among 230,000; AID 651582;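 active = pattern-corrected inhibition of lipid staining of at least 50% with the nuclear-stain viability signal not falling by more than 50%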;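 note: 0% = DMSO wells and 100% = triacsin C control wells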
Jurkat NFkB inh: inhibitors of the PMA/ionomycin-induced NF-kB reporter in Jurkat cells | PMA/ionomycin-induced NF-kB luciferase reporter, luminescence | inhibition, % at 4 µM | hit rate 0.53% among 330,000 | AID 435003; in the data active = inhibition above about 50%
APP transl inh: APP translation inhibition; SH-SY5Y APP 5'UTR-luciferase reporter, luminescence; inhibition, % at 2 µM; hit rate 0.82% among 190,000; AID 1285;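 active = inhibition above a set limit, derived from the sample mean plus 3 SD, cut at about 45% in these data; inconclusive = one replicate passes the limit while the other fails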
697 NFkB inh: lowers PMA/ionomycin-induced NF-kB signal in 697 B cells. inhibition, % at 4 µM. AID 435022. 697 B-cell NF-kB luciferase reporter, 16 h. hit rate 0.33% among 330,000; in the data active = inhibition above about 35%
aSyn 5UTR inh: 5' untranslated region of α-synuclein, MLPCN primary screen; AID 1813; inhibition, % (tested at 7.5 µM); alpha-synuclein 5'UTR reporter, inhibitor activity; hit rate 0.82% among 300,000; in the data active = inhibition above about 60%; inconclusive = no clear call, values can overlap the other calls;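 note: H4 neuroglioblastoma cells stably carrying SNCA 5'UTR luciferase fusion; 0% = DMSO wells and 100% = positive control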
Hep lipid drop: modulators of hepatic lipid droplet formation; AML12 mouse hepatocytes, oleate lipid droplets, BODIPY imaging; inhibition, % at 6.5 µM; hit rate 0.4% among 240,000; AID 1656;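 active = lipid droplet intensity inhibited by at least 50%, with more than 500 cells counted; inconclusive = wells with under 300 cells, treated as cytotoxic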
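Assay system: AML12 mouse liver cells | Compound: 6.5 µM single-point dosing | Schedule: Overnight exposure | Technique: Fluorescence imaging, 20x objective, two fields per well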
Jurkat NFkB conf: inhibitors of the PMA/ionomycin-induced NF-kB reporter in Jurkat cells, retest | shares compounds with Jurkat NFkB inh | Jurkat NF-kB luciferase, 16 h | hit rate 27% among 2,700 | inhibition, % at 4 µM;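 active = inhibition reaching about 45% at 4 µM in either replicate, limit read from the data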;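 note: plate controls were PMA/ionomycin stimulated DMSO wells for no effect and unstimulated DMSO wells for full effect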
Active calls of the source: *.

Screening COc1ccc(C(=O)Nc2cccc(N(C)S(C)(=O)=O)c2)cc1OC returned Jurkat NFkB inh -46.9, APP transl inh -27.5, 697 NFkB inh -58.5, aSyn 5UTR inh -168.1 and Hep lipid drop 3.1.
`O=C(O)c1cc(N/N=C/c2ccc3c(c2)OCO3)ccc1Cl` gave H9c2 TAG inh 0.6, Jurkat NFkB inh -45.3, APP transl inh -121.0, 697 NFkB inh -204.5, aSyn 5UTR inh -72.6 and Hep lipid drop 5.1.
Screening Fc1ccccc1/C=N/NC(=S)Nc1ccc(Cl)cc1Cl returned Jurkat NFkB inh 53.3*, APP transl inh 93.8*, 697 NFkB inh -29.0, aSyn 5UTR inh 47.0, Hep lipid drop 2.9 and Jurkat NFkB conf -79.3.
Screening CCN(CC)S(=O)(=O)c1ccc(N/N=C/c2cccnc2)nc1 returned H9c2 TAG inh 8.5, Jurkat NFkB inh -4.3, 697 NFkB inh 27.2, aSyn 5UTR inh 7.6 and Hep lipid drop -1.0.
For CC(=O)Nc1ccc(/C(C)=N/NC(=O)c2ccc(F)cc2)cc1 the results were Jurkat NFkB inh -6.1, APP transl inh 1.5, 697 NFkB inh -6.3, aSyn 5UTR inh -39.9 and Hep lipid drop 2.5.
`CC(=O)C1CCC2C3CC=C4N(C)C(=O)CCC4(C)C3CCC12C` (stereo unspecified) gave H9c2 TAG inh 3.8.
For COc1cccc(N2CCN(C(=O)CCNS(=O)(=O)c3ccc4c(c3)c(=O)n(C)c(=O)n4C)CC2)c1 the results were H9c2 TAG inh -1.3, Jurkat NFkB inh 11.1, APP transl inh 11.2, 697 NFkB inh -3.0, aSyn 5UTR inh 2.6 and Hep lipid drop 3.2.
Screening Cc1nnsc1C(=O)N/N=C/c1ccccc1 returned H9c2 TAG inh 17.1, Jurkat NFkB inh -10.6, APP transl inh 5.2, 697 NFkB inh 4.7, aSyn 5UTR inh 12.6 and Hep lipid drop 10.5.
COC(=O)CCCC(=O)N1CCCC(CNS(=O)(=O)c2ccc(OC)cc2)C1 (stereo unspecified) was read as H9c2 TAG inh 4.2, Jurkat NFkB inh 0.3, APP transl inh -10.3, 697 NFkB inh 2.6, aSyn 5UTR inh -4.9 and Hep lipid drop 3.9.
Screening COc1ccccc1-n1cnc2cc(NCc3cccs3)ccc21 returned H9c2 TAG inh 57.8*, Jurkat NFkB inh 51.5*, APP transl inh 93.1*, 697 NFkB inh -83.1, aSyn 5UTR inh inconclusive, Hep lipid drop -150.2 and Jurkat NFkB conf 19.1.
For C#CCN(C[C@H]1[C@H](OC(=O)NC2CC2)[C@H](OC(=O)NC2CC2)C[C@@H](C(=O)OC)[C@H]1C(=O)OC)S(=O)(=O)c1ccc(C)cc1 the results were H9c2 TAG inh 10.7.
For Cc1cc(NC(=O)COc2ccccc2)ccc1Cl the results were Jurkat NFkB inh -20.2, 697 NFkB inh 15.6, aSyn 5UTR inh -95.8 and Hep lipid drop 6.4.
Screening Cc1ccc2nc(-c3ccncc3)c(Nc3ccccc3)n2c1 returned Jurkat NFkB inh -6.6, APP transl inh 10.1, 697 NFkB inh -1.7, aSyn 5UTR inh 36.3 and Hep lipid drop -1.2.
CC(CC(=O)c1ccccc1)=NCCCN=C(C)CC(=O)c1ccccc1 was read as H9c2 TAG inh -3.3.
Screening COc1cc(C(=O)Nc2ccc3c(c2)ncn3C)cc(OC)c1OC returned Jurkat NFkB inh 52.4*, 697 NFkB inh -52.9, aSyn 5UTR inh 25.4, Hep lipid drop -5.9 and Jurkat NFkB conf 37.0.
For Cc1ccc(O)c(NC(=O)C2=CC(c3cccs3)=NS(=O)(=O)N2C)c1 the results were H9c2 TAG inh -11.7, Jurkat NFkB inh 7.6, 697 NFkB inh -15.9, aSyn 5UTR inh -13.5 and Hep lipid drop inconclusive.
For O=C(N/N=C/c1cn(-c2ccccc2)nc1-c1cc2ccccc2o1)c1ccncc1 the results were H9c2 TAG inh 27.9, Jurkat NFkB inh -154.5, APP transl inh -187.8, 697 NFkB inh -142.3, aSyn 5UTR inh -14.6, Hep lipid drop 26.7 and Jurkat NFkB conf -119.0.
For Cc1nnc(SCC(=O)Nc2nsc(-c3ccccc3)n2)s1 the results were Jurkat NFkB inh 6.7, APP transl inh -23.1, 697 NFkB inh 20.2, aSyn 5UTR inh -37.6 and Hep lipid drop -12.3.
`Cc1nn(CC(=O)NCCCN2CC(C)CC(C)C2)c(=O)c2cccn12` (stereo unspecified) gave Jurkat NFkB inh 3.2, 697 NFkB inh -10.2, aSyn 5UTR inh 17.5 and Hep lipid drop -5.0.
CSc1nccc(N/N=C/c2ccccc2)n1 was read as Jurkat NFkB inh -159.7, 697 NFkB inh -135.7, aSyn 5UTR inh -157.7, Hep lipid drop 0.9 and Jurkat NFkB conf -66.9.
Screening CCOc1ccc(C(=O)COC(=O)Cc2n[nH]c(=O)c3ccccc23)cc1 returned H9c2 TAG inh 41.9, Jurkat NFkB inh 54.7*, 697 NFkB inh -7.1, aSyn 5UTR inh -87.2 and Jurkat NFkB conf 8.3.
`O=C(/C=C/c1ccccc1)c1c[nH]c2ccccc12` gave H9c2 TAG inh -0.1, Jurkat NFkB inh -192.3, 697 NFkB inh -239.5, aSyn 5UTR inh -98.1, Hep lipid drop -22.1 and Jurkat NFkB conf -69.2.
`O=C(Nc1ccc(N2CCCCCC2)cc1)c1ccccc1Cl` gave H9c2 TAG inh 14.8, Jurkat NFkB inh -25.9, APP transl inh -106.6, 697 NFkB inh -104.1, aSyn 5UTR inh -252.4 and Hep lipid drop 3.2.
For COc1ccc(C)cc1S(=O)(=O)NC(C)c1cnn(-c2ccccn2)c1C (stereo unspecified) the results were H9c2 TAG inh 4.9, Jurkat NFkB inh -21.4, 697 NFkB inh -5.9, aSyn 5UTR inh 0.1 and Hep lipid drop -41.4.
`CCCNC(=O)C1(C)CCCN(C(=O)c2c(F)ccc(C)c2F)C1` (stereo unspecified) gave H9c2 TAG inh 8.0.
Screening CCOc1cc(CNCCCN2CCOCC2)cc(Br)c1OCC(=O)Nc1cccc(C(F)(F)F)c1 returned Jurkat NFkB inh 60.4*, APP transl inh -12.8, 697 NFkB inh 17.5, aSyn 5UTR inh -20.4 and Jurkat NFkB conf 8.4.
Screening O=c1c2ccccc2nc2n1CCc1c-2[nH]c2ccccc12 returned H9c2 TAG inh 5.8, Jurkat NFkB inh -193.5, 697 NFkB inh -175.6 and Jurkat NFkB conf -85.1.
O=C(c1cccc(Cl)c1)N1CCN(CCCc2ccccc2)CC1 was read as Jurkat NFkB inh -9.5, 697 NFkB inh 1.8 and aSyn 5UTR inh -12.7.
O=C(C[C@H]1C[C@H](C(=O)N2CCCCC2)[C@@]2(CCc3ccccc3)c3[nH]c4ccc(Cl)cc4c3CCN2C1=O)NCc1ccco1 was read as H9c2 TAG inh 34.6 and 697 NFkB inh 12.0.
